Series [1] is described as follows: AUC (0 to infinity) in monkey at 1.35 mg/kg, iv administered as single dose. The series is classed as ADME, organism-based, Macaca mulatta. The conditions noted are these: rhesus monkey, in vivo.
Series [2] deals with Serine/threonine-protein kinase PAK 2 (Homo sapiens, UniProt Q13177). The series is described as follows: Inhibition of PAK2 (unknown origin).
A short description of series [3]: Effect on Ctsd gene expression in 5XFAD mouse cortex at 1200 ppm administered as rodent chow starting from 1.5 months and measured after 7 months by RNA-Seq analysis (reference value: 202.122 to 327.906 RPKM). The series is classed as functional. Particulars: route po, time 5.5 months, 4015 h.
Series [4] deals with T1, Macrophage colony-stimulating factor 1 receptor (Mus musculus) (UniProt P09581).
T1 sequence (whole entry): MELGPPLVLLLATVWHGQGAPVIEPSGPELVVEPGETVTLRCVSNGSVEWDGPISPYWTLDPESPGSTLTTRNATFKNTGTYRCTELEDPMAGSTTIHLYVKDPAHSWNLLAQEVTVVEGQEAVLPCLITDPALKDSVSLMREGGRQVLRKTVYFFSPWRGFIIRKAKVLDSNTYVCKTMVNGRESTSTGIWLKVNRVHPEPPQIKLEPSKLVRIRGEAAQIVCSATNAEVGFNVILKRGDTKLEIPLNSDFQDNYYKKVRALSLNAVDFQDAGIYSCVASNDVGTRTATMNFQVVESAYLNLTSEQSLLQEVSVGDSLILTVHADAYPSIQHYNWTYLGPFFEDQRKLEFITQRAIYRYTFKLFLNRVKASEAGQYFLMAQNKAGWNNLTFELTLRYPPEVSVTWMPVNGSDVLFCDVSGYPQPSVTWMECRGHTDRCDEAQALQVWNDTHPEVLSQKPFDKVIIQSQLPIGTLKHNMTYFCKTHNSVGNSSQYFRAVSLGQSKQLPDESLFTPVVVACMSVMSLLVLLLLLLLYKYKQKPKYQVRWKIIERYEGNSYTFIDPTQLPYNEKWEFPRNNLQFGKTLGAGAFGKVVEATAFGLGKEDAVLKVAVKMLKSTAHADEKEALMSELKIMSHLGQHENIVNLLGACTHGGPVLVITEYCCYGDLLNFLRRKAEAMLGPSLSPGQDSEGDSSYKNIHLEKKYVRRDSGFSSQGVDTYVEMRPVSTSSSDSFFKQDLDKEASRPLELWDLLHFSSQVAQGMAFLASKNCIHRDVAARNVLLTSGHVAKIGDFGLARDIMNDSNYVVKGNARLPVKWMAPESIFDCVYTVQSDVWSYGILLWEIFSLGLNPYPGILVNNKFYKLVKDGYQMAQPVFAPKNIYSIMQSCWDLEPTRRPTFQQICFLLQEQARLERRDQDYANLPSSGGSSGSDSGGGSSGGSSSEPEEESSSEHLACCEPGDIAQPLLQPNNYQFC
The series is described as follows: In vivo inhibition of CSF1R in wildtype mouse assessed as microglial elimination in thalamus at 1200 ppm administered as rodent chow for 10 weeks by […] based confocal microscopic analysis. The series is classed as functional. Particulars: route po.

A further series addresses Activin receptor type-1B (Homo sapiens, UniProt P36896). The series is described as follows: Inhibition of ACVR1B (unknown origin).
The target of series [5] is Calcium/calmodulin-dependent protein kinase type II subunit delta (Homo sapiens, UniProt Q13557). The series is described as follows: Inhibition of CAMK2D (unknown origin).
In series [6] the test system is Mus musculus. The series is described as follows: Antialzheimer activity in 5XFAD mouse assessed as number of pyroglutamate-3-modified positive plaques per FOV in cortex at 1200 ppm administered as rodent chow starting from 1.5 months and measured after 7 months by Thio-S staining based confocal microscopic analysis (reference value: 14 to 34). The series is classed as functional. Particulars: route po, time 5.5 months, 4015 h.

Series [7] is described as follows: Effect on Ctsz gene expression in wild type mouse cortex at 1200 ppm administered as rodent chow starting from 1.5 months and measured after 7 months by RNA-Seq analysis (reference value: 12.903 to 16.267 RPKM). The series is classed as functional. The conditions noted are these: route po, time 5.5 months, 4015 h.
The target in series [8] is Serine/threonine-protein kinase Sgk1 (Homo sapiens, UniProt O00141). The series is described as follows: Inhibition of SGK (unknown origin).
The target of series [9] is Protein kinase C theta type (Homo sapiens, UniProt Q04759). The series is described as follows: Inhibition of PRKCQ (unknown origin).
Series [10] concerns Mus musculus. The series is described as follows: Prevention of Cacnb4 gene downregulation in 5XFAD mouse hippocampus at 1200 ppm administered as rodent chow starting from 1.5 months and measured after 7 months by Nanostring analysis. The series is classed as functional, tissue-based. Particulars: route po, time 5.5 months.
A short description of series [11]: Drug concentration in 5XFAD mouse plasma at 1200 ppm administered as rodent chow for 10 to 24 weeks. The conditions noted are these: po, time 10-24 weeks. The series is classed as ADME, cell-free. The essentials:
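WT or 5xFAD mice were started at 1.5 months of age on PLX5622 formulated at 1200 ppm in AIN-76A chow, with control chow as comparison. Feeding ran for 10 or 24 weeks. Terminal plasma and brain drug levels were then measured. Groups were sex-balanced and compared by two-tailed independent t-test.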

The target in the next series is Ephrin type-A receptor 1 (Homo sapiens, UniProt P21709). The experiment in a line: Inhibition of EPHA1 (unknown origin).
Series [12] has as its system Mus musculus. The experiment in a line: Antialzheimer activity in 5XFAD mouse assessed as number of Thio-S positive plaques per FOV in thalamus at 1200 ppm administered as rodent chow starting from 1.5 months and measured after 7 months by Thio-S staining based confocal microscopic analysis (reference value: 97 to 282). The series is classed as functional. The conditions noted are these: route po, time 5.5 months, 4015 h.

The nature of series [13]: Effect on Hexb gene expression in wild type mouse cortex at 1200 ppm administered as rodent chow starting from 1.5 months and measured after 7 months by RNA-Seq analysis (reference value: 38.813 to 48.079). The series is classed as functional. Particulars: route po, time 5.5 months, 4015 h.
Series [14] has as its target Phosphorylase b kinase gamma catalytic chain, skeletal muscle/heart isoform (Homo sapiens, UniProt Q16816). The experiment in a line: Inhibition of PHKG1 (unknown origin).
The subject of series [15] is Mus musculus. The series is described as follows: Effect on APP processing pathway in 5XFAD mouse assessed as PS1 protein signal intensity in cortex at 1200 ppm administered as rodent starting from 1.5 months and measured after 7 months (reference value: 64.603 to 143.235 %). The conditions noted are these: route po, time 5.5 months, 4015 h. The series is classed as functional.

A short description of series [16]: Toxicity in wildtype mouse assessed as distance traveled at 1200 ppm administered as rodent chow for 10 to 24 weeks by Open field test (reference value: 13.381 to 26.996 meter). The conditions noted are these: in vivo, po, time 10-24 weeks.
Series [17] can be described thus: Toxicity in wildtype mouse assessed as time spent in open arm at 1200 ppm administered as rodent chow for 10 to 24 weeks by Elevated plus maze test (reference value: 8.7 to 179.9 sec). The conditions noted are these: in vivo, po, time 10-24 weeks.
In series [18] the target is T1, Macrophage colony-stimulating factor 1 receptor (Mus musculus). The series is described as follows: In vivo inhibition of CSF1R in wildtype mouse assessed as iron reactivity by measuring hemosiderin intensity of prussian blue staining in thalamus at 1200 ppm administered as rodent chow starting from 1.5 months and measured after 4 months by confocal microscopic analysis (reference value: 0.1 to 2.451 a.u.). The series is classed as functional. The conditions noted are these: route po, time 2.5 months. The essentials:
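Wild-type or 5xFAD mice fed PLX5622 (1200 ppm) in AIN-76A chow from 1.5 months of age, examined in 4- and 7-month-old cohorts. Brain sections stained with a Prussian blue kit per kit instructions to detect iron deposits (microbleeds).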

Series [19] has as its target Serine/threonine-protein kinase pim-2 (Homo sapiens, UniProt Q9P1W9). The experiment in a line: Inhibition of PIM2 (unknown origin).

The source made the active and inactive calls. The calls are words filed in the database; no cut-off is given here.

What is called AUC(0-inf) is the area under the concentration-time curve extrapolated to infinity. Usually IC50 stands for the midpoint of a concentration-inhibition curve.

Chain of Serine/threonine-protein kinase Sgk1 (O00141 whole entry): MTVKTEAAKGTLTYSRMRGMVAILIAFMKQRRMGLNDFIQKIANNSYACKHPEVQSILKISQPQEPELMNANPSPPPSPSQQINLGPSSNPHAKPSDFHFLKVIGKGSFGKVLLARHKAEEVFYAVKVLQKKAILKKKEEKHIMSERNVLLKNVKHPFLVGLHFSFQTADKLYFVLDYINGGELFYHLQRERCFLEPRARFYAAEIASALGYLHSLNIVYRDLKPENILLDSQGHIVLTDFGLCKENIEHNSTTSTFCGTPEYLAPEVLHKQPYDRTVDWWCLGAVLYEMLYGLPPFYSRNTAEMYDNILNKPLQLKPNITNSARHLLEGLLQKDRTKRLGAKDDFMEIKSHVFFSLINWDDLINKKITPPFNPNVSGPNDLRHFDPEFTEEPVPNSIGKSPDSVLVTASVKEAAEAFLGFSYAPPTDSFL
Chain of Serine/threonine-protein kinase pim-2 (Q9P1W9 whole entry): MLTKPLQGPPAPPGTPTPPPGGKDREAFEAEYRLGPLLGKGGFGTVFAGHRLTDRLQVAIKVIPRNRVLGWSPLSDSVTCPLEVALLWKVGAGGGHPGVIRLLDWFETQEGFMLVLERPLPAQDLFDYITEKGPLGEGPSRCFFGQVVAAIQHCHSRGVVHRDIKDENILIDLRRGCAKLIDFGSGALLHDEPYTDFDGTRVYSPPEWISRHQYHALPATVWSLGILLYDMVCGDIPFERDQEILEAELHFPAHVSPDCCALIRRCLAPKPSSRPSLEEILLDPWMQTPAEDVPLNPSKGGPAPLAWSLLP
Chain of Serine/threonine-protein kinase PAK 2 (Q13177 whole entry): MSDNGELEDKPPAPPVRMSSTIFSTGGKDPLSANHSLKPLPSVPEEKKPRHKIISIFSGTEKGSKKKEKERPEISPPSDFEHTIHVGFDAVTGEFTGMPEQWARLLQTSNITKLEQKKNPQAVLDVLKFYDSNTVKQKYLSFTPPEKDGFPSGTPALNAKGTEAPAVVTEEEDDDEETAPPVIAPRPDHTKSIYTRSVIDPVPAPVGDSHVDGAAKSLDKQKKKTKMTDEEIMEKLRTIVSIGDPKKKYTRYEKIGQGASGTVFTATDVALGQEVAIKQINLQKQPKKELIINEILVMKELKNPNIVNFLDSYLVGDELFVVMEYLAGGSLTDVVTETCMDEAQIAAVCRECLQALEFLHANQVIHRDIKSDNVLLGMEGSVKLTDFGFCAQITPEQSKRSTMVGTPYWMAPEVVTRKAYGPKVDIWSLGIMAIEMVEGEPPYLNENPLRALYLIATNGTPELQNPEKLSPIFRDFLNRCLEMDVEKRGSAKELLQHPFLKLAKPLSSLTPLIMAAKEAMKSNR
Chain of Protein kinase C theta type (Q04759 whole entry): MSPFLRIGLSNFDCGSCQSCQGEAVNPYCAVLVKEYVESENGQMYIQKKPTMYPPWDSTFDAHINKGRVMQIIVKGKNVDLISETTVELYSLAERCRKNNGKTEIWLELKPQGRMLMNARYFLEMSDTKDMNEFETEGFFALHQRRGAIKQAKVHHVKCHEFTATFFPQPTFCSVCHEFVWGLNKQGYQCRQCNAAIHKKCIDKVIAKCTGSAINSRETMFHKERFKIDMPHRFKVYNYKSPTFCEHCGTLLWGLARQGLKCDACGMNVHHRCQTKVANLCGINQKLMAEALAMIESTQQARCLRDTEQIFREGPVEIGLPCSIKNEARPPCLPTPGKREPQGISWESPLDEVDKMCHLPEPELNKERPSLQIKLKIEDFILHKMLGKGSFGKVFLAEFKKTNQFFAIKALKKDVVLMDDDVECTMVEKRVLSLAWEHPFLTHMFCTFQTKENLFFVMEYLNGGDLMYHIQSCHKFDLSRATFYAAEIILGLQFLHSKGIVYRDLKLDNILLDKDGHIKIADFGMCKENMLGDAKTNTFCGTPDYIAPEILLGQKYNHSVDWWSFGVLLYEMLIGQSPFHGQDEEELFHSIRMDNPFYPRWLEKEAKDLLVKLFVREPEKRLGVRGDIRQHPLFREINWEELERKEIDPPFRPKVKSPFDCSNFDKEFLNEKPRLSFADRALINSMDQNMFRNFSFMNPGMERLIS
Chain of Calcium/calmodulin-dependent protein kinase type II subunit delta (Q13557 whole entry): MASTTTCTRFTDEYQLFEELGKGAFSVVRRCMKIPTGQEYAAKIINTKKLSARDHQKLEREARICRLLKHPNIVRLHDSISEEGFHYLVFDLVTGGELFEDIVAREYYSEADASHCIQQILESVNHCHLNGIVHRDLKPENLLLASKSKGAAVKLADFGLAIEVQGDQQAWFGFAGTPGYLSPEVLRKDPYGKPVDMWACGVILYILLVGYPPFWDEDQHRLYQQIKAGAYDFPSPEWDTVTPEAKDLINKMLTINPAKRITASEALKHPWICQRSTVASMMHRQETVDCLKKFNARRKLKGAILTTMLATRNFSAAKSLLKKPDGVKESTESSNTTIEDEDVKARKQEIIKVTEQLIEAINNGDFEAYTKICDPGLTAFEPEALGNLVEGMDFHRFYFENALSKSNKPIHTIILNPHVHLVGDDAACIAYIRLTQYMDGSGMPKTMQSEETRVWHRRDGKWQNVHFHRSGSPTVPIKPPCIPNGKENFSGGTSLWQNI
Chain of Activin receptor type-1B (P36896 whole entry): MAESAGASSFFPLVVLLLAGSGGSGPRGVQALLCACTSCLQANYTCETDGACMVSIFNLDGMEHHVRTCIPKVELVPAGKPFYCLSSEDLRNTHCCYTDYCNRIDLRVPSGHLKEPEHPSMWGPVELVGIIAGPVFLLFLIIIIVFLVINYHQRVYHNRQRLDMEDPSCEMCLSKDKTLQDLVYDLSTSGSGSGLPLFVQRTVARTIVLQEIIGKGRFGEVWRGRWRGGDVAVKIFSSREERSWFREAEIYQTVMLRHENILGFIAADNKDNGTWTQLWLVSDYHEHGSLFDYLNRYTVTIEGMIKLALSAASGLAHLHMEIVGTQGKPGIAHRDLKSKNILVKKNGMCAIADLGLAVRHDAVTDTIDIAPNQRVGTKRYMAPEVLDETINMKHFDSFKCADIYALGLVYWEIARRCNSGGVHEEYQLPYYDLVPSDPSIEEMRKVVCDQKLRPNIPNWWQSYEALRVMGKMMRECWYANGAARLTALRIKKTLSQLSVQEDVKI
Chain of Ephrin type-A receptor 1 (P21709 whole entry): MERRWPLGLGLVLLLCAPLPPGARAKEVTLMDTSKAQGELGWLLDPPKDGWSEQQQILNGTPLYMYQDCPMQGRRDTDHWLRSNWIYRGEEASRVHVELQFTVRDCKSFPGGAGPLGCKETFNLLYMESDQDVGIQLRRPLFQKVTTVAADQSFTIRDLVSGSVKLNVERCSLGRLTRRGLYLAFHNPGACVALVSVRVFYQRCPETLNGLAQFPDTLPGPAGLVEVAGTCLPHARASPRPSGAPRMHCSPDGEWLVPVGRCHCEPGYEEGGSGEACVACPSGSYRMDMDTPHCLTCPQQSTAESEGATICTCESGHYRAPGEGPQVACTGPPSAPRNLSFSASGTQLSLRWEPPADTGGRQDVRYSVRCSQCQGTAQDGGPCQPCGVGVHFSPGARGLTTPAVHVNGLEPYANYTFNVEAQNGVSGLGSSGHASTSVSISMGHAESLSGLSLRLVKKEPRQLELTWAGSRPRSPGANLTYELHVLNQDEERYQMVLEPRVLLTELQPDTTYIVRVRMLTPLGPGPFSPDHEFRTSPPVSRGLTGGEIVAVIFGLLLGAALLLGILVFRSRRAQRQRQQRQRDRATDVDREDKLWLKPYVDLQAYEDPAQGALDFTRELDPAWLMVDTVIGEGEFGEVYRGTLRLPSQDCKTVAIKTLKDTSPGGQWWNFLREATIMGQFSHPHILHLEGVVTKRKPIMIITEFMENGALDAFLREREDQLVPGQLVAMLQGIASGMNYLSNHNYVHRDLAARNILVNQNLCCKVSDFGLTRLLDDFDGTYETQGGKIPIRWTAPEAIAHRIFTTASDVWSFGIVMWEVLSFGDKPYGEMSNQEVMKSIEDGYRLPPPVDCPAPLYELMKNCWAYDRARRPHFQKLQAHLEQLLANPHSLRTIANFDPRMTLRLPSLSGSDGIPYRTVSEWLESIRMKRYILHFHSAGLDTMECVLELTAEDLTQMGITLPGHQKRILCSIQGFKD
Chain of Phosphorylase b kinase gamma catalytic chain, skeletal muscle/heart isoform (Q16816 whole entry, canonical isoform): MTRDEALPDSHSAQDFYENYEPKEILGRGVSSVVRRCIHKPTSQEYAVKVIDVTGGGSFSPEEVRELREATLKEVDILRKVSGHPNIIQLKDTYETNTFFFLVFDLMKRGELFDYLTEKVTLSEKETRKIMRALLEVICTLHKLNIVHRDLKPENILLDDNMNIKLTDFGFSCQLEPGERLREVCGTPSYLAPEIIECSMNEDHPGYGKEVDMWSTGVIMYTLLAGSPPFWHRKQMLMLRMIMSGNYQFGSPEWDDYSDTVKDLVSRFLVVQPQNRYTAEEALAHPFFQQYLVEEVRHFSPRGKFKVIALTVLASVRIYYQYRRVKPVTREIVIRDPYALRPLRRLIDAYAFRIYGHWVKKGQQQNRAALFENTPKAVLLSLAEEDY

In turn, `COc1ncc(F)cc1CNc1ccc(Cc2c[nH]c3ncc(C)cc23)c(F)n1` [PLX-5622] had an AUC(0-inf) in series [1] of 2100 ng·h/mL. Moreover, the concentration for half-maximal inhibition (IC50) (in [2]; at Activin receptor type-1B; in series [5]; in series [8]; in series [9]; at Ephrin type-A receptor 1) was greater than 1000 nM each time. The IC50 in series [14] and in series [19] was greater than 1000 nM each time. For the same molecule, the Activity amounted to 106.638 RPKM in series [3]; 0 in the series on Mus musculus [6]; 11.205 RPKM in series [7]; 45 in the series on Mus musculus [12]; 8.715 RPKM in series [13]; 56.036% in the series on Mus musculus [15]. Further, the Activity in series [16] is on record as 9.067 m. In series [4], the inhibition entry was “inactive”. Besides, in the series with Mus musculus [10], the result was Active. For the same molecule, the concentration in [11] came out at 13.5 µM. The Time in [17] is reported as 11.9 s. In addition, in series [18], the Flu intensity turned out to be 0.273 a.u.

The record behind these values is ChEMBL document CHEMBL5649170, “Sustained microglial depletion with CSF1R inhibitor impairs parenchymal plaque development in an Alzheimer's disease model” (Nat Commun, 2019).
